# Assay results taken from ChEMBL document CHEMBL3272032, “Antifolate studies. Activities of 40 potential antimalarial compounds against sensitive and chlorguanide triazine resistant strains of folate-requiring bacteria and Escherichia coli” (J Med Chem, 1977).
# Active and inactive are the calls of the source. No cut-off for these calls is given here.
# Columns and labels:
# Lacticaseibacillus casei [1] = assay: Antibacterial activity against sensitive Lactobacillus casei ATCC 7469 assessed as reduction in growth in presence of 0.001 ug/ml folic acid; format: functional, organism-based
# How it was run: (§1)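 Folate-requiring strains in the medium of the earlier assay method. Folic acid was 0.002 μg/ml for S. faecium and 0.001 μg/ml for L. casei. Turbidity read on a Klett-Summerson colorimeter. IC50 is the micromolar concentration reducing growth to 50% of control. Top concentration was 1000 μg/ml, or 100 μg/ml if supply was limited.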
# Pediococcus [2] = assay: Antibacterial activity against sensitive Pediococcus cerevisiae ATCC 808 assessed as reduction in growth in presence of 0.001 ug/ml folinic acid; format: functional
# How it was run: (§2)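 P. cerevisiae grown with folinic acid at 0.001 μg/ml in the earlier-described medium. Turbidity read on a Klett-Summerson colorimeter. IC50 is the micromolar concentration reducing growth to 50% of control. Top concentration was 1000 μg/ml, or 100 μg/ml when supply was limited.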
# Plasmodium berghei [3] = assay: Antimalarial activity against Plasmodium berghei infected in sc dosed mouse assessed as active dose required to increase of 100% in mean survival time; format: functional; conditions: read-out: MED
# How it was run: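 Mice received a standard blood-induced P. berghei inoculum and were then treated with one subcutaneous dose of compound suspended in peanut oil. The minimum active dose is the lowest dose that raised mean survival time by 100%.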
# Plasmodium berghei [4] = assay: Antimalarial activity against Plasmodium berghei infected in sc dosed mouse assessed as dose required to survivors for period of 60 days; format: functional
# How it was run: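 Mice infected with a blood-induced P. berghei inoculum were given one subcutaneous dose in peanut oil. Survivors at 60 days counted as cured. The minimum curative dose is the lowest dose that cured any mouse.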
# Enterococcus faecium [5] = assay: Antibacterial activity against sensitive Streptococcus faecium ATCC 8043 assessed as reduction in growth; format: functional, organism-based
# How it was run: (§3)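 Folate-requiring strains grown in medium with folic acid, 0.002 µg/ml for S. faecium and 0.001 µg/ml for L. casei; P. cerevisiae given folinic acid, 0.001 µg/ml. Resistant substrains came from serial transfer in rising chlorguanide triazine, and the most resistant were used. Compounds tested up to 1000 µg/ml, or 100 µg/ml when supply was limited. Growth read as Klett turbidity; IC50 is the µM concentration giving 50% growth inhibition.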
# Enterococcus faecium [6] = assay: Antibacterial activity against chlorguanide triazine-resistant Streptococcus faecium ATCC 8043 assessed as reduction in growth; format: functional, organism-based; how it was run: as §3
# Enterococcus faecium [7] = assay: Fold increase in resistance, ratio of IC50 for chlorguanide triazine-resistant Streptococcus faecium ATCC 8043 to IC50 for sensitive Streptococcus faecium ATCC 8043; format: functional
# How it was run: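 Resistant S. faecium substrain raised by serial transfer in increasing chlorguanide triazine. IC50 (µM, 50% growth inhibition by turbidity) was found for resistant and parent strains in folic acid (0.002 µg/ml) medium. Fold increase taken as IC50 resistant / IC50 sensitive.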
# Lacticaseibacillus casei [8] = assay: Antibacterial activity against sensitive Lactobacillus casei ATCC 7469 assessed as reduction; format: functional, organism-based; how it was run: as §3
# Lacticaseibacillus casei [9] = assay: Antibacterial activity against chlorguanide triazine-resistant Lactobacillus casei ATCC 7469 assessed as reduction in growth; format: functional, organism-based; how it was run: as §3
# Lacticaseibacillus casei [10] = assay: Fold increase in resistance, ratio of IC50 for chlorguanide triazine-resistant Lactobacillus casei ATCC 7469 to IC50 for sensitive Lactobacillus casei ATCC 7469; format: functional
# How it was run: (§4)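 Resistant substrains were made by serial transfer in rising concentrations of cycloguanil, and the most resistant isolate of each organism was used. Both strains were assayed turbidimetrically under identical conditions. FIR = IC50 of the resistant strain divided by IC50 of the sensitive parent.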
# [11] = Antibacterial activity against sensitive Pediococcus cerevisiae ATCC 808 assessed as reduction; format: functional; how it was run: as §2
# [12] = Antibacterial activity against chlorguanide triazine-resistant Pediococcus cerevisiae ATCC 808 assessed as reduction in growth; format: functional; how it was run: as §3
# Pediococcus [13] = assay: Fold increase in resistance, ratio of IC50 for chlorguanide triazine-resistant Pediococcus cerevisiae ATCC 808 to IC50 for sensitive Pediococcus cerevisiae ATCC 808; format: functional; how it was run: as §4
# Enterococcus faecium [14] = assay: Antibacterial activity against sensitive Streptococcus faecium ATCC 8043 assessed as reduction in growth in presence of 0.002 ug/ml folic acid; format: functional, organism-based; how it was run: as §1
# Escherichia coli [15] = assay: Antibacterial activity against sensitive Escherichia coli ATCC 10536 assessed as reduction in growth in presence of p-aminobenzoic acid; format: functional, organism-based
# How it was run: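 Reversal test. Drug inhibition was challenged with PABA in Sahyun et al. medium plus 0.6% acid-hydrolyzed casein. Growth read as turbidity on a Klett-Summerson colorimeter. Scored as reversal or nonreversal of the drug inhibition.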
# Escherichia coli [16] = assay: Antibacterial activity against sensitive Escherichia coli ATCC 10536 assessed as reduction in growth; format: functional, organism-based
# How it was run: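 Growth inhibition in Sahyun et al. medium plus 0.6% acid-hydrolyzed casein. Growth read as turbidity on a Klett-Summerson photoelectric colorimeter. IC50 is the micromolar concentration giving 50% growth inhibition. Top concentration was 1000 μg/ml, or 100 μg/ml when compound was limited.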
SMILES,inhibition (Lacticaseibacillus casei [1]),inhibition (Pediococcus [2]),minimal effective dose (Plasmodium berghei [3]) [mg/kg],MCD (Plasmodium berghei [4]) [mg/kg],IC50 (Enterococcus faecium [5]) [µM],IC50 (Enterococcus faecium [6]) [µM],Ratio IC50 (Enterococcus faecium [7]),IC50 (Lacticaseibacillus casei [8]) [µM],IC50 (Lacticaseibacillus casei [9]) [µM],Ratio IC50 (Lacticaseibacillus casei [10]),IC50 [11] [µM],IC50 [12] [µM],Ratio IC50 (Pediococcus [13]),inhibition (Enterococcus faecium [14]),inhibition (Escherichia coli [15]),IC50 (Escherichia coli [16]) [µM]
CCN(CC)CCCC(C)Nc1ccnc2cc(Cl)ccc12 (stereo not given) [CHLOROQUINE],Active,Active,20,80,6600,7500,1,6400,6000,1,2500,2500,1,Active,–,–
CC1(C)N=C(N)N=C(N)N1OCc1ccc(Cl)c(Cl)c1 [CLOCIGUANIL],inactive,inactive,2.5,20,0.0009,3.4,3800,0.057,3.1,54,0.14,8.2,59,inactive,Active,7
Nc1ccc(S(=O)(=O)Nc2nccs2)cc1 [SULFATHIAZOLE],–,–,40,160,> 3900,> 3900,–,> 3900,> 3900,–,> 3900,–,–,–,inactive,7.8
COc1nccnc1NS(=O)(=O)c1ccc(N)cc1 [SULFALENE],–,–,40,160,> 3600,> 3600,–,8200,8200,1,> 3600,–,–,–,inactive,13.5
Nc1ccc(S(=O)(=O)Nc2ncccn2)cc1 [SULFADIAZINE],–,–,160,640,> 4000,> 4000,–,> 4000,> 4000,–,> 4000,–,–,–,inactive,12
Nc1ccc(S(=O)(=O)c2ccc(N)cc2)cc1 [DAPSONE],Active,Active,20,40,> 4000,> 4000,–,314,75,0.24,105,> 400,>4,–,inactive,137
CCN(CC)CCNc1nc(Nc2ccc(Cl)c(Cl)c2)nc2ccccc12,Active,Active,–,–,31,61,2,12,5,0.4,6.5,8.2,1,Active,Active,11
Cc1ccccc1-c1nc2c(N)nc(N)nc2nc1N,inactive,inactive,40,320,1.1,124,113,68,1.9,0.03,8.5,44,5,inactive,Active,209
CCOC(=O)c1cnc(S)nc1O,Active,–,40,320,> 5000,> 5000,–,3000,574,0.19,> 5000,–,–,–,–,> 5000
NC1(C(=O)O)CCCC1 [CYCLOLEUCINE],–,–,> 640,>640,> 7700,> 7700,–,> 7700,> 7700,–,> 7700,–,–,–,–,> 7700
COc1cc(NC(C)CCCN)c2ncccc2c1 (stereo not given) [PRIMAQUINE],Active,Active,40,160,1200,3000,3,630,1300,2,580,540,1,Active,–,–
CCN(CC)CCNc1nc(C(Cl)(Cl)Cl)nc2cc(Cl)ccc12,Active,Active,160,320,76,67,0.9,30,8,0.27,32,35,1,Active,Active,50
